In ChEMBL document CHEMBL3085685, “In vitro and in vivo antileishmanial and trypanocidal studies of new N-benzene- and N-naphthalenesulfonamide derivatives” (J Med Chem, 2013):
The source made the active and inactive calls. The rule behind the calls is not given here.

Legend:
[1] = Selectivity index, ratio of CC50 for mouse NCTC-929 cells to IC50 for extracellular epimastigote stage of Trypanosoma cruzi CL-B5; type: functional
Leishmania guyanensis = assay: Leishmanicidal activity against extracellular promastigote stage of Leishmania guyanensis 141/93 assessed as reduction of parasite load after 48 hrs by resazurin dye-based fluorometric analysis; type: functional, organism-based; conditions: Leishmania guyanensis, 141/93, 48 h; read-out: IC50
Procedure, shortened: (§1)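 Log-phase promastigotes cultured in Schneider's medium with 20% heat-inactivated FBS at 26 °C, 2.5 × 10^5 per well. DMSO-dissolved compounds added as 2-fold serial dilutions, final DMSO ≤0.2% (v/v), 48 h at 26 °C. Growth read by 2.5 mM resazurin stock, fluorescence 535/590 nm. Triplicate; IC50 by probit analysis.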

Trypanosoma cruzi [2] = assay: Trypanocidal activity against extracellular epimastigote stage of Trypanosoma cruzi CL-B5 assessed as reduction of parasite load after 72 hrs by CPRG-based colorimetric analysis
Trypanosoma cruzi [3] = assay: Trypanocidal activity against bloodstream trypomastigote stage of Trypanosoma cruzi Y infected in BALB/c mouse assessed as reduction of parasitemia at 10 mg/kg/day, ip qd administered for 5 days measured on day 10 post-infection by microscopic analysis relative to control; type: functional; set-up: scale not given: the % may be the effect or the level left; conditions: route intraperitoneal
Procedure, shortened: (§2)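 Female BALB/c mice (20–24 g) infected ip with 10^4 Y-strain bloodstream trypomastigotes; only parasitemic animals used. Compounds dissolved in DMSO, freshly diluted in propylene glycol, given ip at 10 mg/kg/day for 5 days from 5 dpi, with an untreated group. Parasitemia counted by Pizzi–Brener in 5 μL tail blood at 5, 8, 10 dpi; mortality checked daily to 30 dpi.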

Leishmania infantum [4] = assay: Leishmanicidal activity against promastigote stage of Leishmania infantum MCAN/ES/96/BCN150 infected in BALB/c mouse assessed as reduction of parasite burden in liver at 5 mg/kg, ip qd administered for 5 days measured after 7 days by limiting dilution assay relative to untreated control; type: functional
Procedure, shortened: (§3)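 BALB/c mice infected intracardially under pentobarbital anaesthesia with 10^7 stationary L. infantum BCN150 promastigotes. From day 21 post-infection, dosed ip once daily for 5 days in 0.1 mL propylene glycol, with an untreated control group. Killed 7 days later; spleen and liver burdens by limiting dilution and expressed as % reduction versus controls.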

Trypanosoma cruzi [5] = assay: Trypanocidal activity against intracellular amastigote stage of Trypanosoma cruzi CL-B5 infected in mouse NCTC-929 cells assessed as reduction of parasite load after 7 days by CPRG-based colorimetric analysis
[6] = Selectivity index, ratio of CC50 for mouse J774 cells to IC50 for extracellular promastigote stage of Leishmania guyanensis 141/93; type: functional
[7] = Selectivity index, ratio of CC50 for mouse J774 cells to IC50 for extracellular promastigote stage of Leishmania amazonensis MHOM/Br/79/Maria; type: functional
Trypanosoma cruzi [8] = assay: Trypanocidal activity against bloodstream trypomastigote stage of Trypanosoma cruzi Y infected in BALB/c mouse assessed as reduction of survival rate at 10 mg/kg/day, ip qd administered for 5 days measured daily until day 30 post-infection; type: functional, organism-based; procedure, shortened: as §2
Leishmania braziliensis = assay: Leishmanicidal activity against extracellular promastigote stage of Leishmania braziliensis 2903 assessed as reduction of parasite load after 48 hrs by resazurin dye-based fluorometric analysis; type: functional, organism-based; conditions: Leishmania braziliensis, 2903, 48 h; read-out: IC50; procedure, shortened: as §1
Leishmania infantum [9] = assay: Leishmanicidal activity against extracellular promastigote stage of Leishmania infantum MCAN/ES/96/BCN150 assessed as reduction of parasite load after 48 hrs by resazurin dye-based fluorometric analysis; type: functional, organism-based; conditions: Leishmania infantum, MCAN/ES/96/BCN150, 48 h; read-out: IC50; procedure, shortened: as §1
Leishmania infantum [10] = assay: Leishmanicidal activity against intracellular amastigote stage of Leishmania infantum MCAN/ES/96/BCN150 infected in mouse J774 cells assessed as reduction of parasite load after 48 hrs by resazurin dye-based fluorometric analysis; type: functional, organism-based; conditions: Leishmania infantum, MCAN/ES/96/BCN150, J774, 48 h; read-out: IC50
Procedure, shortened: (§4)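 J774 macrophages (5 × 10^4/well) infected with stationary promastigotes at 1:10, 24 h at 33 °C then 24 h at 37 °C, 5% CO2, and washed free of promastigotes. Then 2-fold serial dilutions in triplicate for 48 h at 37 °C. Cells lysed with RPMI with 0.048% HEPES and 0.006% SDS, transformed in Schneider's 3 days at 26 °C, resazurin 3 h, fluorescence 535/590 nm.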

[11] = Cytotoxicity against mouse J774 cells assessed as reduction of cell viability after 24 hrs by resazurin dye-based fluorometric analysis
Procedure, shortened: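 J774 macrophages in RPMI 1640 with 10% heat-inactivated FBS, seeded at 5 × 10^4 cells/well and attached 24 h at 37 °C, 5% CO2. Medium swapped for drug dilutions for 24 h. Then 2.5 mM resazurin stock added for 3 h, fluorescence read at 535 nm excitation / 590 nm emission. Triplicate; CC50 from probit analysis.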

Leishmania infantum [12] = assay: Leishmanicidal activity against promastigote stage of Leishmania infantum MCAN/ES/96/BCN150 infected in BALB/c mouse assessed as reduction of parasite burden in spleen at 5 mg/kg, ip qd administered for 5 days measured after 7 days by limiting dilution assay relative to untreated control; type: functional; procedure, shortened: as §3
Trypanosoma cruzi [13] = assay: Trypanocidal activity against bloodstream trypomastigote stage of Trypanosoma cruzi Y infected in BALB/c mouse assessed as reduction of parasitemia at 10 mg/kg/day, ip qd administered for 3 days measured on day 8 post-infection by microscopic analysis relative to control; type: functional; set-up: scale not given: the % may be the effect or the level left; conditions: route intraperitoneal; procedure, shortened: as §2
Leishmania amazonensis [14] = assay: Leishmanicidal activity against intracellular amastigote stage of Leishmania amazonensis MHOM/Br/79/Maria infected in mouse J774 cells assessed as reduction of parasite load after 48 hrs by resazurin dye-based fluorometric analysis; type: functional, organism-based; conditions: Leishmania amazonensis, MHOM/Br/79/Maria, J774, 48 h; read-out: IC50; procedure, shortened: as §4
[15] = Cytotoxicity against mouse NCTC-929 cells assessed as reduction of cell viability after 24 hrs by resazurin dye-based […]
Procedure, shortened: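 NCTC clone 929 fibroblasts in DMEM with 10% FBS and 2 mM L-glutamine, plated at 3 × 10^4 cells/well and grown overnight at 37 °C, 5% CO2. Compounds in fresh medium for 24 h, then 2 mM resazurin solution added for 3 h. Absorbance read at 570 and 595 nm; CC50 taken as 50% viability loss versus untreated cells, by probit analysis.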

Leishmania amazonensis [16] = assay: Leishmanicidal activity against extracellular promastigote stage of Leishmania amazonensis MHOM/Br/79/Maria assessed as reduction of parasite load after 48 hrs by resazurin dye-based fluorometric analysis; type: functional, organism-based; conditions: Leishmania amazonensis, MHOM/Br/79/Maria, 48 h; read-out: IC50; procedure, shortened: as §1
Leishmania infantum [17] = assay: Binding affinity to beta-tubulin in promastigote stage of Leishmania infantum assessed as structure disorganization at IC50 after 24 to 48 hrs by confocal laser scanning microscopic analysis
[18] = Selectivity index, ratio of CC50 for mouse J774 cells to IC50 for extracellular promastigote stage of Leishmania infantum MCAN/ES/96/BCN150; type: functional
Mus musculus [19] = assay: Toxicity in BALB/c mouse infected with promastigote stage of Leishmania infantum MCAN/ES/96/BCN150 assessed as appearance of hyperactivity with local skin irritation at 5 mg/kg, ip qd administered for 5 days; type: organism-based; set-up: dose 5 mg/kg, route intraperitoneal; conditions: in vivo, 120 h; procedure, shortened: as §3
Leishmania infantum [20] = assay: Antileishmanial activity against promastigote stage of Leishmania infantum assessed as induction of apoptosis at IC50 after 48 hrs by propidium iodide staining-based confocal laser scanning microscopic analysis; type: functional, organism-based
Leishmania infantum [21] = assay: Antileishmanial activity against promastigote stage of Leishmania infantum assessed as disappearance of kinetoplast DNA at IC50 after 48 hrs by propidium iodide staining-based confocal laser scanning microscopic analysis; type: functional, organism-based
[22] = Selectivity index, ratio of CC50 for mouse J774 cells to IC50 for extracellular promastigote stage of Leishmania braziliensis 2903; type: functional
Mus musculus [23] = assay: Toxicity in BALB/c mouse infected with promastigote stage of Leishmania infantum MCAN/ES/96/BCN150 assessed as gross weight loss at 10 mg/kg, ip qd administered for 5 days; type: organism-based; set-up: dose 10 mg/kg, route intraperitoneal; conditions: in vivo, 120 h; procedure, shortened: as §3
Mus musculus [24] = assay: Toxicity in BALB/c mouse infected with promastigote stage of Leishmania infantum MCAN/ES/96/BCN150 assessed as hair loss at 10 mg/kg, ip qd administered for 5 days; type: organism-based; set-up: dose 10 mg/kg, route intraperitoneal; conditions: in vivo, 120 h; procedure, shortened: as §3
Leishmania infantum [25] = assay: Antileishmanial activity against promastigote stage of Leishmania infantum assessed as alteration in kinetoplast DNA at IC50 after 48 hrs by propidium iodide staining-based confocal laser scanning microscopic analysis; type: functional, organism-based
Leishmania infantum [26] = assay: Binding affinity to beta-tubulin in promastigote stage of Leishmania infantum assessed as structure disorganization at IC50 after 48 hrs by confocal laser scanning microscopic analysis
Leishmania infantum [27] = assay: Leishmanicidal activity against promastigote stage of Leishmania infantum MCAN/ES/96/BCN150 infected in BALB/c mouse assessed as reduction of parasite burden in liver at 10 mg/kg, ip qd administered for 5 days measured after 7 days by limiting dilution assay relative to untreated control; type: functional; set-up: scale not given: the % may be the effect or the level left; conditions: route intraperitoneal; procedure, shortened: as §3
Leishmania infantum [28] = assay: Antileishmanial activity against promastigote stage of Leishmania infantum assessed as alteration in nuclear DNA at IC50 after 48 hrs by propidium iodide staining-based confocal laser scanning microscopic analysis; type: functional, organism-based
Leishmania infantum [29] = assay: Leishmanicidal activity against promastigote stage of Leishmania infantum MCAN/ES/96/BCN150 infected in BALB/c mouse assessed as reduction of parasite burden in spleen at 10 mg/kg, ip qd administered for 5 days measured after 7 days by limiting dilution assay relative to untreated control; type: functional; set-up: scale not given: the % may be the effect or the level left; conditions: route intraperitoneal; procedure, shortened: as §3

Structure (SMILES) | IC50 (Leishmania guyanensis) [µM] | Activity (Leishmania infantum [4]) | Ratio CC50/IC50 [6] | Ratio CC50/IC50 [7] | IC50 (Leishmania braziliensis) [µM] | IC50 (Leishmania infantum [9]) [µM] | IC50 (Leishmania infantum [10]) [µM] | CC50 at 24 h [11] [µM] | Activity (Leishmania infantum [12]) | IC50 (Leishmania amazonensis [14]) [µM] | IC50 (Leishmania amazonensis [16]) [µM] | IC50 (Trypanosoma cruzi [2]) | Ratio CC50/IC50 [18] | IC50 (Trypanosoma cruzi [5]; nctc-929) | Activity (Leishmania infantum [12]; route intraperitoneal) [%] | further results
O=S(=O)(Nc1cccc2cnccc12)c1cccc2ccccc12 | 15.8 | inactive | > 16.2 | >10.4 | 23 | 20.3 | 23 | ≥ 300 | inactive | 42.9 | 24.5 |  |  |  |  | Ratio CC50/IC50 [1]: >1.9; IC50 (Trypanosoma cruzi [2]; Trypanosoma cruzi, CL-B5, 72 h, read-out: IC50): 97.6 µM; Activity (Trypanosoma cruzi [3]): 60%; IC50 (Trypanosoma cruzi [5]; Trypanosoma cruzi, CL-B5, NCTC-929, 168 h, read-out: IC50): 141 µM; Activity (Trypanosoma cruzi [8]): Active; Activity (Trypanosoma cruzi [13]): 72%; CC50 at 24 h [15]: 187 µM
CC1CCCN(S(=O)(=O)c2cccc3ccccc23)C1 (stereo not drawn) | 7.2 | inactive |  | >10.4 | 9.9 | 6.7 | 7.1 | ≥ 300 |  | 18 | 24.6 | Not Active | > 38.2 | Not Active | 80.17 | Activity (Leishmania infantum [17]): Active; Activity (Mus musculus [19]): Toxic; Activity (Leishmania infantum [20]): Active; Activity (Leishmania infantum [21]): Active
Cc1cc2cc(NS(=O)(=O)c3ccccc3)ccc2[nH]1 | 20.9 | inactive |  | > 16.6 | 29 | 23.4 | 47.3 | ≥ 300 | inactive | 64.1 | 15.4 | Not Active |  | Not Active |  | Ratio CC50/IC50 [22]: >8.8
O=S(=O)(Nc1ccc2[nH]ncc2c1)c1ccccc1 | 47.9 |  | >5.3 |  | 40.3 | 37.3 | 83.2 | ≥ 300 |  | 30.8 | 38.7 | Not Active | > 6.9 | Not Active | 55.5 | Activity (Mus musculus [23]): Non-toxic; Activity (Mus musculus [24]): Non-toxic; Activity (Leishmania infantum [4]; route intraperitoneal): 78.9%; Activity (Leishmania infantum [25]): inactive; Activity (Leishmania infantum [26]): Active; Activity (Leishmania infantum [27]): 97.57%; Activity (Leishmania infantum [28]): inactive; Activity (Leishmania infantum [29]): 96.34%
